ChEMBL document CHEMBL4342471, “Discovery of Thieno[2,3-d]pyrimidine-Based Hydroxamic Acid Derivatives as Bromodomain-Containing Protein 4/Histone Deacetylase Dual Inhibitors Induce Autophagic Cell Death in Colorectal Carcinoma Cells” (J Med Chem, 2020)
Calls of active or inactive are those of the source. No cut-off for these calls is given here.

Tests used:
[1] = target: T1, Bromodomain-containing protein 2 (Homo sapiens, UniProt P25440); assay: Inhibition of human recombinant His-tagged BRD2 BD1 domain expressed in Escherichia coli BL21(DE3)-R3-pRARE2 cells by AlphaScreen assay
Homo sapiens [2] = organism: Homo sapiens; assay: Inhibition of BRD4/HDAC in human HCT116 cells assessed as increase in OSM mRNA level at 0.5 uM after 24 hrs by RT-PCR analysis; format: cell-based
In short: (§1)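 HCT-116 cells incubated 24 h with test agent (0.5 µM, 2.0 µM or 10 µM depending on compound); IL6, OSM, LIF and CTF1 mRNA levels then quantified.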

[3] = target: T2, Bromodomain-containing protein 4 (Homo sapiens, UniProt O60885); assay: Inhibition of BRD4 in human HCT116 cells assessed as reduction in C-myc level at 0.2 to 0.5 uM measured after 24 hrs by Western blot analysis; format: cell-based
Mus musculus = assay: Increase in LIFR expression in tumor tissue of BALB/cAnNCrl mouse xenografted with human HCT116 cells at 15 to 30 mg/kg, po administered on day 1 to day 19 measured on day 19 by immunohistochemical analysis; format: functional, organism-based
In short: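 HCT-116 xenograft mice were dosed orally at 15 or 30 mg/kg, or 30 mg/kg for reference agents, for 19 days, with vehicle or saline controls. Tumor sections were stained for Ki-67, c-Myc, Ac-H3, BRD4, LC3-II, LIFR and p-STAT3 by immunohistochemistry, and TUNEL staining was used as the apoptosis marker.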

Homo sapiens [4] = organism: Homo sapiens; assay: Inhibition of BRD4/HDAC in human HCT116 cells assessed as inhibition of IL6-JAK-STAT3 signaling pathway by measuring decrease in JAK1 expression at 0.5 uM after 24 hrs by Western blot analysis; format: cell-based
In short: (§2)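 HCT-116 cells treated 24 h with 0.5 µM, 5.0 µM or 10 µM test agent depending on compound; OSMR, LIFR and downstream pathway proteins detected by western blot.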

SW480 = assay: Cytotoxicity against human SW480 cells assessed as reduction in cell viability; format: functional, cell-based
In short: (§3)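 Antiproliferative IC50 values were measured by MTT assay across a panel of colorectal carcinoma cell lines and normal colorectal epithelial cells.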

Homo sapiens [5] = organism: Homo sapiens; assay: Inhibition of BRD4/HDAC in human HCT116 cells assessed as increase in PARP cleavage at 0.2 to 0.5 uM measured after 24 hrs by Western blot analysis; format: cell-based
HCT-116 [6] = assay: Antitumor activity against human HCT116 cells xenografted in orally dosed BALB/cAnNCrl mouse assessed as reduction in tumor volume administered on day 1 to day 19 relative to control; format: functional, organism-based
In short: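 HCT-116 xenografts in mice were given the test agent orally at 15 or 30 mg/kg, with a saline control group, over 19 days. Tumor volume was followed during treatment and tumors were weighed at the end. Body weight was monitored. Inhibition is expressed as treatment-to-control (T/C) ratio.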

Histone deacetylase 5 = Histone deacetylase 5 (Homo sapiens, UniProt Q9UQL6); assay: Inhibition of HDAC5 (unknown origin) using biotinylated histone H3 KAc peptide (1 to 21 residues) as substrate by HTRF assay
[7] = target: Polyamine deacetylase HDAC10 (Homo sapiens, UniProt Q969S8); assay: Inhibition of HDAC10 (unknown origin) using biotinylated histone H3 KAc peptide (1 to 21 residues) as substrate by HTRF assay
[8] = Toxicity in BALB/cAnNCrl mouse xenografted with human HCT116 cells assessed as effect on kidney morphological changes at 15 to 30 mg/kg, po administered on day 1 to day 19 measured on day 19 by hematoxylin and eosin staining based assay; format: organism-based; details: in vivo
In short: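 HCT-116 xenograft mice dosed orally at 15 or 30 mg/kg for 19 days, saline as vehicle control; body weights tracked, and main organs sectioned and H&E-stained at study end.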

Histone deacetylase 8 = Histone deacetylase 8 (Homo sapiens, UniProt Q9BY41); assay: Inhibition of HDAC8 (unknown origin) using biotinylated histone H3 KAc peptide (1 to 21 residues) as substrate by HTRF assay
[9] = AUC (0 to infinity) in Sprague-Dawley rat at 30 mg/kg, iv administered as bolus dose measured up to 1440 mins by UPLC-QTOF/MS analysis; format: ADME, organism-based; parameters: dose 30 mg/kg, route intravenous, time infinity; details: in vivo
[10] = target: T2, Bromodomain-containing protein 4; assay: Inhibition of BRD4 in human HCT116 cells transfected with ATG5 siRNA assessed as activation of AMPK-alpha at 0.5 uM by Western blot analysis; format: cell-based
In short: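 HCT-116 cells first transfected with ATG5 siRNA or scramble siRNA; after silencing, exposed to 0.5 µM test agent or normal saline, then ATG5, AMPKα, p-AMPKα, p62 and LC3 protein assessed by western blot.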

Homo sapiens [11] = organism: Homo sapiens; assay: Inhibition of BRD4/HDAC in human HCT116 cells assessed as increase in LIF mRNA level at 0.5 uM after 24 hrs by RT-PCR analysis; format: cell-based; in short: as §1
HCT-116 [12] = assay: Induction of apoptosis in human HCT116 cells assessed as necrotic cells at 0.5 uM by Annexin-V FITC/propidium iodide staining-based flow cytometry (reference value: 0.304 %); format: functional
Homo sapiens [13] = organism: Homo sapiens; assay: Inhibition of BRD4/HDAC in human HCT116 cells assessed as inhibition of IL6-JAK-STAT3 signaling pathway by measuring decrease in OSMR expression at 0.5 uM after 24 hrs by Western blot analysis; format: cell-based; in short: as §2
[14] = target: T2, Bromodomain-containing protein 4; assay: Inhibition of BRD4 in human HCT116 cells assessed as induction of autophagy by measuring LC3-I cleavage to LC3-II at 0.5 uM measured after 24 hrs by Western blot analysis; format: cell-based
In short: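 HCT-116 cells were treated for 24 hours with 0.5 μM, 2.0 μM or 10 μM agents. LC3 (LC3-I to LC3-II conversion) and p62 were then detected by western blot.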

[15] = target: T1, Bromodomain-containing protein 2; assay: Inhibition of human recombinant His-tagged BRD2 BD2 domain expressed in Escherichia coli BL21(DE3)-R3-pRARE2 cells by AlphaScreen assay
[16] = Oral bioavailability in Sprague-Dawley rat at 30 mg/kg measured up to 1440 mins by UPLC-QTOF/MS analysis; format: ADME, organism-based; details: in vivo
[17] = target: T2, Bromodomain-containing protein 4; assay: Inhibition of BRD4 in human HCT116 cells assessed as induction of autophagy by measuring decrease in p62 expression at 0.2 to 0.5 uM measured after 24 hrs by Western blot analysis; format: cell-based
Histone deacetylase 4 = Histone deacetylase 4 (Homo sapiens, UniProt P56524); assay: Inhibition of HDAC4 (unknown origin) using biotinylated histone H3 KAc peptide (1 to 21 residues) as substrate by HTRF assay
HCT-116 [18] = assay: Induction of apoptosis in human HCT116 cells assessed as apoptotic cells at 0.5 uM by Annexin-V FITC/propidium iodide staining-based flow cytometry (reference value: 6.3 +/- 0.4 %); format: functional
LoVo = assay: Cytotoxicity against human LoVo cells assessed as reduction in cell viability; format: functional, cell-based; in short: as §3
HT-29 = assay: Cytotoxicity against human HT-29 cells assessed as reduction in cell viability; format: functional, cell-based; in short: as §3
Homo sapiens [19] = organism: Homo sapiens; assay: Inhibition of BRD4/HDAC in human HCT116 cells assessed as increase in IL6 mRNA level at 0.5 uM after 24 hrs by RT-PCR analysis; format: cell-based; in short: as §1

T1 sequence (P25440 whole entry, the tested form may be a part): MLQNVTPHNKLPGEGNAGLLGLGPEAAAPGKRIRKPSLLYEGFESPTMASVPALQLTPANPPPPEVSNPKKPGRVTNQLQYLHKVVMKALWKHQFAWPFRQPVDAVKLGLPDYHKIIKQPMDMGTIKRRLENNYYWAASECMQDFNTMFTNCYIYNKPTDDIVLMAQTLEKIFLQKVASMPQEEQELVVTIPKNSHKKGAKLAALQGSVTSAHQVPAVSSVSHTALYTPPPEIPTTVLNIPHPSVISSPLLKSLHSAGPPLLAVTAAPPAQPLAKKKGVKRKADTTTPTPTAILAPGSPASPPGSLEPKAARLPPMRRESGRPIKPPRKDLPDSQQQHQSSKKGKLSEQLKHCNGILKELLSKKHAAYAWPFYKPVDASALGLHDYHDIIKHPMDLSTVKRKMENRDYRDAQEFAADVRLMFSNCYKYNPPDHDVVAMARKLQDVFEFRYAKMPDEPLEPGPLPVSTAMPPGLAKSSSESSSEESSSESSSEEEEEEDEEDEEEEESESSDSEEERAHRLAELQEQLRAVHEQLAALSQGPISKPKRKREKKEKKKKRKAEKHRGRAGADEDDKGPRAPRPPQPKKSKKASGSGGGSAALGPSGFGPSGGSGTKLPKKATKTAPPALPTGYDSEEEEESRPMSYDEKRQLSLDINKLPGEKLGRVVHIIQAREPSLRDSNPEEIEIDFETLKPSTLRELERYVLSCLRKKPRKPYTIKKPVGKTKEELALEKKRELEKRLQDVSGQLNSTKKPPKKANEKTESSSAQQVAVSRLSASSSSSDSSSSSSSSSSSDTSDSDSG
Histone deacetylase 5, sequence (Q9UQL6 whole entry, the tested form may be a part): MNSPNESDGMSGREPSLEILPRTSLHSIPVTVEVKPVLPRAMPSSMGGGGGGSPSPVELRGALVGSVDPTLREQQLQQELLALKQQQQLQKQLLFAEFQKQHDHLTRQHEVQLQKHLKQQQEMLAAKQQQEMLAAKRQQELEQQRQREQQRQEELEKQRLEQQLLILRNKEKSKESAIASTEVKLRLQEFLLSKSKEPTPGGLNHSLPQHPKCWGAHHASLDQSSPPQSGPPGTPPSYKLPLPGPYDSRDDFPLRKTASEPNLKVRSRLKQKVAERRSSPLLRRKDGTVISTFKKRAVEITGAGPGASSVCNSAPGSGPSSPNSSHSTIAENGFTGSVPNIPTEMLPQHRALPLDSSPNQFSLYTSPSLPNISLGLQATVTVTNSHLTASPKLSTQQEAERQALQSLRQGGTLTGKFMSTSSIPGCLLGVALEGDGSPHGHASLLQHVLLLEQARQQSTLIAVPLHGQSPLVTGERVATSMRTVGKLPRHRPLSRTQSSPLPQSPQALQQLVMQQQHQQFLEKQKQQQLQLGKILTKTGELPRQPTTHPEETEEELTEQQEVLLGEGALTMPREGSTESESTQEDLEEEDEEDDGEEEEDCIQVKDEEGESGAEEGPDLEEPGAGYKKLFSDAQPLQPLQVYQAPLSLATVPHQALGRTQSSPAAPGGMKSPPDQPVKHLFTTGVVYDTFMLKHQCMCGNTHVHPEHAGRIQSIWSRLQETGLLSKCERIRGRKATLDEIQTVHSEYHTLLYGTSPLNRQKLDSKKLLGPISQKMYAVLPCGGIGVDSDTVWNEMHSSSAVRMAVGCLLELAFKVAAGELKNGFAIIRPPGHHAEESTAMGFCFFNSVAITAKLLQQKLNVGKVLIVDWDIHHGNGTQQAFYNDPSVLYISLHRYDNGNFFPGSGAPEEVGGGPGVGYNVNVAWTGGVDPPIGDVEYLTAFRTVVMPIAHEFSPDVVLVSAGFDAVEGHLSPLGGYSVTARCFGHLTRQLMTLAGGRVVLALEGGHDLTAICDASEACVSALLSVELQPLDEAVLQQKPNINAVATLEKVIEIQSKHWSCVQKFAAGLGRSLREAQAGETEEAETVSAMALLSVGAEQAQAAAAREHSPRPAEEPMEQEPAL
Histone deacetylase 4, sequence (P56524 whole entry, the tested form may be a part): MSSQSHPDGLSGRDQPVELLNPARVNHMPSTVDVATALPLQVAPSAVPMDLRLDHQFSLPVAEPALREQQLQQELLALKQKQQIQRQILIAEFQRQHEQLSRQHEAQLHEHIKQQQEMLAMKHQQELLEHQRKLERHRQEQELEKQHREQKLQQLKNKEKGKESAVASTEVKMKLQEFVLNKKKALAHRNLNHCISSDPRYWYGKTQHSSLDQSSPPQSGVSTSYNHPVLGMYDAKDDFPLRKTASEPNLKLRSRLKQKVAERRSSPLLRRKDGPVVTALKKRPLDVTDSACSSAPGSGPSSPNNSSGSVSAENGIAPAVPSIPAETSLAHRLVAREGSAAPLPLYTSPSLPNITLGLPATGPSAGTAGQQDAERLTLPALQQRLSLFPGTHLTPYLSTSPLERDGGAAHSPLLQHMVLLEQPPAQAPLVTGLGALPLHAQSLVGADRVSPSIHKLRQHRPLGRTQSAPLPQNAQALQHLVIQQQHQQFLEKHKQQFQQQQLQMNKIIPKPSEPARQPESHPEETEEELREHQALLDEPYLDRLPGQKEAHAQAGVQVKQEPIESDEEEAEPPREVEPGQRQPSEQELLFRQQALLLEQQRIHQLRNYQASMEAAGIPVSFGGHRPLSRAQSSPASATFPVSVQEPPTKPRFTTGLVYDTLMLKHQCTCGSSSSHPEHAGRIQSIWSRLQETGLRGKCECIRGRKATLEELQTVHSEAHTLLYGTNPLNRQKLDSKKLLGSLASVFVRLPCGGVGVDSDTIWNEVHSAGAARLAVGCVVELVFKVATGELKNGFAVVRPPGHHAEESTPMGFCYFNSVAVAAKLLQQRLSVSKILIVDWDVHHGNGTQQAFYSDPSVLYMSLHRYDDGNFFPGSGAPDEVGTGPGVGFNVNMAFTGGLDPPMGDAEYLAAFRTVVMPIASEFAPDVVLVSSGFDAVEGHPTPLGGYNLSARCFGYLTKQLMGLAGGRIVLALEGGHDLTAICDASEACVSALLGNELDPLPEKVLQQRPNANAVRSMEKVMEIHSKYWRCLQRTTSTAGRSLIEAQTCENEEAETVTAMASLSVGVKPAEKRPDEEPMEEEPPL
Histone deacetylase 8, sequence (Q9BY41 whole entry, the tested form may be a part): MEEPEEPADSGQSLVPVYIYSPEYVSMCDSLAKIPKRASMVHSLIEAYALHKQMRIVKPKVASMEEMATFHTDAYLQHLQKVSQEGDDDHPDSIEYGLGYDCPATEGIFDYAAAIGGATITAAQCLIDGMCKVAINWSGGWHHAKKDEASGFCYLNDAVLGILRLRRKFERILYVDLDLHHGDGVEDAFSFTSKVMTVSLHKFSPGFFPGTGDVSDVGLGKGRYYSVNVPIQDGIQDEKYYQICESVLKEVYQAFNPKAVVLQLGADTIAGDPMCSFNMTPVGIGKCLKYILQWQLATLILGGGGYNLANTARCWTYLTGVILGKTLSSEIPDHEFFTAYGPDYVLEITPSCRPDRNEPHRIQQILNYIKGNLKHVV
Polyamine deacetylase HDAC10, sequence (Q969S8 whole entry, the tested form may be a part): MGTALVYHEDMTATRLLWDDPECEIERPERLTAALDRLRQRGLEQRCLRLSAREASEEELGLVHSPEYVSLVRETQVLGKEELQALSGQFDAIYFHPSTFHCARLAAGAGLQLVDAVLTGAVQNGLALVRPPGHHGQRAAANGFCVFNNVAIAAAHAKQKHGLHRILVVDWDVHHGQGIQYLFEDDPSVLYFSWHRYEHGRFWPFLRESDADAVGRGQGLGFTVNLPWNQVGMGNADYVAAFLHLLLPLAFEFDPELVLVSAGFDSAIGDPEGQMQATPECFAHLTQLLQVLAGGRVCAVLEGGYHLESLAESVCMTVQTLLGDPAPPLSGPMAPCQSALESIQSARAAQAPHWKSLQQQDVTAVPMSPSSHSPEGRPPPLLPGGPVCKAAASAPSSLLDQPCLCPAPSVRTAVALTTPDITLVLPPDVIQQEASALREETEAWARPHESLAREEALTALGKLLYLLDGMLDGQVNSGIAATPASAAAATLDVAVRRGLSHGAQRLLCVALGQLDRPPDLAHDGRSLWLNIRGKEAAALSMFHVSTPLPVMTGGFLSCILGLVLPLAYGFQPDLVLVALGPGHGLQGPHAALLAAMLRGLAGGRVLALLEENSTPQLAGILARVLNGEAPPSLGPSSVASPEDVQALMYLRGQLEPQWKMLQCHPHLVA

Question: For `Cc1cc(-c2nc3sc4c(c3c(=O)[nH]2)CCN(C)C4)cc(C)c1OCCCCCC(=O)NO`, which IC50 [1] is on record?
Answer: The IC50 was 16.4 µM.

Question: And the inhibition (Homo sapiens [2])?
Answer: Its inhibition is “Active”.

Question: What about the inhibition [3] of the same compound?
Answer: Its inhibition is “Active”.

Question: What about the Activity (Mus musculus) of the same compound?
Answer: Its Activity is “inactive”.

Question: And the inhibition (Homo sapiens [4])?
Answer: The inhibition was “Active”.

Question: What about the Activity (SW480) of the same compound?
Answer: The Activity was “Active”.

Question: And the inhibition (Homo sapiens [5])?
Answer: The inhibition was “Active”.

Question: What about the Activity (HCT-116 [6]) of the same compound?
Answer: Its Activity is “Dose-dependent effect”.

Question: And the IC50 (Histone deacetylase 5)?
Answer: The IC50 was greater than 10 µM.

Question: And the IC50 [7]?
Answer: Its IC50 is 0.923 µM.

Question: What about the Activity [8] of the same compound?
Answer: Its Activity is “Non-Toxic”.

Question: What about the IC50 (Histone deacetylase 8) of the same compound?
Answer: The IC50 was 0.167 µM.

Question: And the AUC(0-inf) [9]?
Answer: Its AUC(0-inf) is 156 µg·h/mL.

Question: And the inhibition [10]?
Answer: Its inhibition is “Active”.

Question: What about the inhibition (Homo sapiens [11]) of the same compound?
Answer: Its inhibition is “Active”.

Question: And the Activity (HCT-116 [12])?
Answer: The Activity was 9.75%.

Question: What about the inhibition (Homo sapiens [13]) of the same compound?
Answer: The inhibition was “Active”.

Question: And the inhibition [14]?
Answer: Its inhibition is “Active”.

Question: And the IC50 [15]?
Answer: The IC50 was greater than 20 µM.

Question: What about the bioavailability [16] of the same compound?
Answer: Its bioavailability is 40.5%.

Question: What about the inhibition [17] of the same compound?
Answer: The inhibition was “Active”.

Question: And the IC50 (Histone deacetylase 4)?
Answer: The IC50 was greater than 10 µM.

Question: What about the Activity (HCT-116 [18]) of the same compound?
Answer: The Activity was 45.3%.

Question: And the Activity (LoVo)?
Answer: The Activity was “Active”.

Question: What about the Activity (HT-29) of the same compound?
Answer: Its Activity is “Active”.

Question: And the inhibition (Homo sapiens [19])?
Answer: Its inhibition is “Active”.
